Laboratory results taken from ChEMBL document CHEMBL4041548, “Ester Prodrugs of IHVR-19029 with Enhanced Oral Exposure and Prevention of Gastrointestinal Glucosidase Interaction” (ACS Med Chem Lett, 2017).

Tests used:
[1] = Inhibition of pig liver endoplasmic reticulum alpha glucosidase-1 using 4-methylumbelliferyl-alpha-D-glucoside as substrate measured after 90 mins by fluorescence analysis; set-up: species or system Sus scrofa
[2] = Half life in pooled human liver microsomes at 200 uM by LC-MS/MS analysis; type: ADME, microsome; settings: liver microsomes
Outline: (§1)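 Prodrugs or parent incubated in pooled human or mouse liver microsomes for up to 60 min, with or without cofactor. Percent remaining and percent conversion to the parent were measured.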

[3] = Metabolic stability in pooled human liver microsomes assessed as parent compound remaining at 200 uM measured after 60 mins by LC-MS/MS analysis; type: ADME, microsome; settings: liver microsomes, read-out: Stability; outline: as §1
[4] = Metabolic stability in human plasma assessed as parent compound remaining at 5 uM measured after 2 hrs by LC-MS/MS analysis; type: ADME, cell-free; settings: read-out: Stability
Outline: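 Compounds incubated in human or mouse plasma for 2 h. Percent remaining and percent conversion to the parent were determined.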

Mus musculus [5] = experiment: Prodrug activation in po dosed BALB/c mouse assessed as 3-(tert-butyl)-1-cyclohexyl-1-(6-((2R,3R,4R,5S)-3,4,5-trihydroxy-2-(hydroxymethyl)piperidin-1-yl)hexyl)urea formation measured after 5 mins by LC-MS/MS analysis; type: organism-based; settings: in vivo
Outline: (§2)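 Male BALB/c mice dosed with the prodrugs or the parent orally (25 or 100 mg/kg) or intravenously (5 mg/kg). The parent compound was quantified in plasma and PK parameters were derived from it. The first sampling point was 5 min post-dose, and prodrugs were tracked up to 4 h.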

Mus musculus [6] = experiment: Prodrug activation in BALB/c mouse assessed as 3-(tert-butyl)-1-cyclohexyl-1-(6-((2R,3R,4R,5S)-3,4,5-trihydroxy-2-(hydroxymethyl)piperidin-1-yl)hexyl)urea half life at 5 mg/kg, iv as bolus administration by LC-MS/MS analysis; type: organism-based; settings: in vivo; outline: as §2
Mus musculus [7] = experiment: Prodrug activation in BALB/c mouse assessed as 3-(tert-butyl)-1-cyclohexyl-1-(6-((2R,3R,4R,5S)-3,4,5-trihydroxy-2-(hydroxymethyl)piperidin-1-yl)hexyl)urea Tmax at 100 mg/kg, po administered as single dose by LC-MS/MS analysis; type: organism-based; settings: in vivo; outline: as §2
Mus musculus [8] = experiment: Prodrug activation in BALB/c mouse assessed as 3-(tert-butyl)-1-cyclohexyl-1-(6-((2R,3R,4R,5S)-3,4,5-trihydroxy-2-(hydroxymethyl)piperidin-1-yl)hexyl)urea AUC(0 to infinity) at 100 mg/kg, po administered as single dose by LC-MS/MS analysis; type: organism-based; set-up: dose 100 mg/kg, route oral, time infinity; settings: in vivo
[9] = Apparent permeability of the compound across apical side to basolateral side in human Caco2 cells assessed as drug recovery at 5 uM measured after 2 hrs by LC-MS/MS analysis; type: ADME, cell-based; settings: Caco-2, read-out: Drug recovery
Mus musculus [10] = experiment: Prodrug activation in po dosed BALB/c mouse assessed as 3-(tert-butyl)-1-cyclohexyl-1-(6-((2R,3R,4R,5S)-3,4,5-trihydroxy-2-(hydroxymethyl)piperidin-1-yl)hexyl)urea formation measured up to 4 hrs by LC-MS/MS analysis; type: organism-based; settings: in vivo; outline: as §2
Mus musculus [11] = experiment: Prodrug activation in BALB/c mouse assessed as 3-(tert-butyl)-1-cyclohexyl-1-(6-((2R,3R,4R,5S)-3,4,5-trihydroxy-2-(hydroxymethyl)piperidin-1-yl)hexyl)urea formation at 100 mg/kg, po administered as single dose measured after 3 hrs by LC-MS/MS analysis; type: organism-based; settings: in vivo; outline: as §2

CC(=O)OC[C@@H]1[C@@H](OC(C)=O)[C@H](OC(C)=O)[C@@H](OC(C)=O)CN1CCCCCCN(C(=O)NC(C)(C)C)C1CCCCC1
IC50 [1]: > 80 µM
half-life at 200 µM [2]: 3 min
remaining at 1 h, 200 µM [3]: 0%
remaining at 2 h, 5 µM [4]: 84%
Drug metabolism (Mus musculus [5]): Metabolite_Detected
t1/2 (Mus musculus [6]): 66.6 min
Tmax (Mus musculus [7]): 15 min
AUC (Mus musculus [8]): 1912 ng·mL·h
recovery at 2 h, 5 µM [9]: 9%

CC(C)C(=O)OC[C@@H]1[C@@H](OC(=O)C(C)C)[C@H](OC(=O)C(C)C)[C@@H](OC(=O)C(C)C)CN1CCCCCCN(C(=O)NC(C)(C)C)C1CCCCC1
IC50 [1]: > 80 µM
half-life at 200 µM [2]: 10 min
remaining at 1 h, 200 µM [3]: 2%
remaining at 2 h, 5 µM [4]: 100%
Drug metabolism (Mus musculus [10]): Metabolite_Notdetected
t1/2 (Mus musculus [6]): 75 min
Tmax (Mus musculus [7]): 30 min
AUC (Mus musculus [8]): 362 ng·mL·h
recovery at 2 h, 5 µM [9]: < 60%

CCCC(=O)OC[C@@H]1[C@@H](OC(=O)CCC)[C@H](OC(=O)CCC)[C@@H](OC(=O)CCC)CN1CCCCCCN(C(=O)NC(C)(C)C)C1CCCCC1
IC50 [1]: > 80 µM
half-life at 200 µM [2]: 14 min
remaining at 1 h, 200 µM [3]: 4%
remaining at 2 h, 5 µM [4]: 106%
Drug metabolism (Mus musculus [5]): Metabolite_Detected
t1/2 (Mus musculus [6]): 50.4 min
Tmax (Mus musculus [7]): 30 min
AUC (Mus musculus [8]): 3884 ng·mL·h
Drug metabolism (Mus musculus [11]): > 1 µM
recovery at 2 h, 5 µM [9]: < 60%
